# Laboratory results: ChEMBL document CHEMBL2093137, “WHO-TDR NTD Screening”
# Assays:
# Trypanosoma cruzi = assay: WHO-TDR: Chagas disease; assay type: functional, organism-based, Homo sapiens; settings: MRC5
# How it was run: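 Each IC50 reflects antiparasitic potency against intracellular amastigotes of Trypanosoma cruzi Tulahuen CL2 beta-galactosidase strain. These were cultured in MRC-5SV2 human lung fibroblasts and exposed to a 10,000-compound diverse Life Chemicals library screened according to published standard procedures with a reference drug as positive control.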
# Brugia malayi [1] = assay: (§1) WHO-TDR: Lymphatic Filariasis; assay type: functional, organism-based;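 for % Inhibition: tested at 10 µM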
# How it was run: (§2)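 Percent inhibition and IC50 describe activity against Brugia malayi microfilariae in a whole-organism screen. The screen used previously published standard procedures with reference drugs as positive controls. Compounds came from a diverse Life Chemicals library of 10,000, filtered for drug-likeness and reactive groups.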
# Schistosoma mansoni [2] = assay: (§3) WHO-TDR: Schistosomiasis; assay type: functional; design: concentration or dose not given beside the values
# How it was run: (§4)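 Larval and/or adult Schistosoma mansoni (Puerto Rican strain) were tested whole against 10,000 diverse compounds from Life Chemicals. The procedure was a previously published standard one, using a reference drug as positive control. Results are expressed as percent inhibition and IC50.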
# Leishmania infantum = assay: WHO-TDR: Leishmaniasis; assay type: functional, organism-based, Mus musculus; settings: Macrophage
# How it was run: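 Values are IC50 figures for antiparasitic potency. They come from a whole-organism screen of a 10,000-compound diverse Life Chemicals library against Leishmania infantum MHOM/MA(BE)/67 amastigotes inside murine peritoneal macrophage host cells.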
# [3] = tested on: Trypanosoma brucei brucei; assay: WHO-TDR: Human African Trypanosomiasis (HAT); assay type: functional, organism-based; settings: Squib-427
# How it was run: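 Values are IC50 figures for antiparasitic potency. They come from a whole-organism screen of 10,000 diverse Life Chemicals compounds against bloodstream-form Trypanosoma brucei (Squib 427 strain).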
# Brugia malayi [4] = assay: as §1; assay type: functional; design: concentration or dose not given beside the values; how it was run: as §2
# Onchocerca lienalis = assay: (§5) WHO-TDR: Onchocerciasis; assay type: functional; design: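 at 12.5 µM on microfilariae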
# How it was run: (§6)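 Onchocerca ochengi or Onchocerca lienalis, animal pathogens used as surrogates for the human parasite, were screened as whole microfilariae against a 10,000-compound diverse library from Life Chemicals. The reported measures of activity are percent inhibition and IC50.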
# Brugia malayi [5] = assay: as §1; assay type: functional; design: concentration or dose not given beside the values; how it was run: as §2; remark: listed apart in the source
# [6] = WHO-TDR: Cytotoxicity; assay type: toxicity, cell-based; settings: human, MRC5 cells
# Plasmodium falciparum K1 = assay: WHO-TDR: Malaria; assay type: functional, organism-based, Homo sapiens; settings: Erythrocyte
# How it was run: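 Values are IC50 figures for antiplasmodial potency. They come from a whole-organism screen of 10,000 diverse Life Chemicals compounds against Plasmodium falciparum K1 growing inside human red blood cells, run by previously published standard procedures.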
# Schistosoma mansoni [7] = assay: as §3; assay type: functional, organism-based; how it was run: as §4
# Onchocerca ochengi = assay: as §5; assay type: functional; design: concentration or dose not given beside the values; how it was run: as §6;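 note: at 12.5 µM on microfilariae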
SMILES,IC50 (Trypanosoma cruzi) [µg/mL],IC50 (Brugia malayi [1]) [µM],% Inhibition (Schistosoma mansoni [2]) [%],IC50 (Leishmania infantum) [µg/mL],IC50 [3] [µg/mL],% Inhibition (Brugia malayi [4]) [%],% Inhibition (Onchocerca lienalis) [%],% Inhibition (Brugia malayi [5]) [%],IC50 [6] [µg/mL],IC50 (Plasmodium falciparum K1) [µg/mL],IC50 (Schistosoma mansoni [7]) [µg/mL],% Inhibition (Onchocerca ochengi) [%]
O=C(CCCSc1ccc(F)cc1)N1CCN(c2nc3ccc(Cl)cc3s2)CC1,> 13.5,3.54,0,4.37,> 13.5,40,12.34,100,> 13.5,> 13.5,,
O=C(CCC1CCCCC1)N1CCN(c2ccc(-c3cccnc3)nn2)CC1,4.89,,100,> 11.4,> 11.4,,,33.33,> 11.4,6.4,3.15,50
O=C(Nc1nc2c(s1)CSc1ccccc1-2)C1CCCN1S(=O)(=O)c1cccs1 (centres undefined),0.5,5.19,100,4.5,0.45,0,93,100,1.88,3.71,,
O=C(CSc1nnc(NC(=O)C23CC4CC(CC(C4)C2)C3)s1)Nc1nccs1,> 13.1,6.3,0,4.23,> 13.1,33.33,33.34,100,> 13.1,> 13.1,,
O=C(CSc1nnc(NC(=O)C2CCCCC2)s1)Nc1ccccc1C(F)(F)F,> 13.3,3.58,0,> 13.3,> 13.3,0,0,100,> 13.3,> 13.3,,
COc1ccc(Cl)cc1NC(=O)CSc1nccn1-c1cccc(C)c1C,2.76,3.94,0,> 12.1,> 12.9,25,46.67,100,> 12.1,> 12.1,,
COc1ccc(-c2nnc(NC(=O)c3ccc(S(=O)(=O)N4CC(C)OC(C)C4)cc3)o2)c(OC)c1 (centres undefined),4.91,3.22,0,4.88,> 15.1,25,66.7,100,> 15.1,10.6,,
Cc1nn(-c2ccccc2)c2[nH]cc(C(=O)Nc3ccc(F)c(Cl)c3)c(=O)c12,1.96,5.95,62.5,2.34,4.14,33.33,-1,100,1,> 11.9,,
O=C(Nc1nc(-c2ccccn2)cs1)c1ccc2ncsc2c1,0.345,2.02,0,3.21,2.36,40,66.7,100,3.63,1.52,,
Cc1[nH]c2ccccc2c1SCCNC(=O)c1c(-c2ccccc2Cl)noc1C,> 12.8,4.49,0,> 12.8,> 13.6,25,20,100,> 12.8,> 12.8,,
O=C(Nc1nccs1)c1ccc2c(c1)CCCC2,> 7.75,5.19,0,> 7.75,> 7.75,25,0,100,> 7.75,> 7.75,,
CCCCc1ccc(NC(=O)CSc2nccn2-c2ccccc2)cc1,3.22,4.31,0,> 11,> 11.7,25,0,100,> 11,> 11,,
O=C(COc1ccc(Cl)cc1Cl)Nc1nnc(C23CC4CC(CC(C4)C2)C3)s1,> 13.2,1.49,0,4.26,> 13.2,0,0,100,> 13.2,> 13.2,,
